Reference: ChEMBL document CHEMBL1134635, “Aziridinyl quinone antitumor agents based on indoles and cyclopent[b]indoles: structure-activity relationships for cytotoxicity and antitumor activity” (2001)

Experiments:
NCI-H460 [1] = assay: Concentration required for 50% cell kill. against NSC H460 cell line.; format: functional; settings: Homo sapiens
NCI-H460 [2] = assay: Concentration of the drug required for total growth inhibition against NSC H460 cell line.; format: functional; settings: Homo sapiens, read-out: Log TGI (converted)
Nucleic Acid = assay: % of DNA reductive alkylation determined by catalytic reduction of aziridinyl quinones in presence of 600 bp calf thymus DNA; format: functional; parameters: concentration or dose not given beside the values; settings: Bos taurus
Procedure, shortened: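 Calf thymus DNA (1-2 mg, sonicated to ~600 bp) in 0.05 M Tris pH 7.4 with Pd/C, quinone added at 5:1 base pair equivalents in DMSO. Degassed under argon, H2-purged 10 min, argon-purged, then 30 °C for 24 h anaerobically. Catalyst filtered off, DNA ethanol-precipitated twice, and alkylation quantified by absorbance at 550 nm (ε 800 M-1 cm-1).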

NCI-H460 [3] = assay: Concentration of the drug required for 50% growth inhibition against NSC (non small cell) H460 cell line.; format: functional; settings: Homo sapiens
[4] = tested on: Panel NCI-60 (60 carcinoma cell lines); assay: Cancer specificity was measured from the +/- value under average log LC50 60-cell line.; format: functional; settings: Homo sapiens, read-out: Average log LC50 (converted)
[5] = biological target: NAD(P)H dehydrogenase [quinone] 1 (Homo sapiens) (UniProt P15559); assay: The substrate specificity obtained from the ratio of Vmax to KM for human DT-diaphorase (from non-small-cell lung NCI-H460 cell line); format: cell-based
NAD(P)H dehydrogenase [quinone] 1 (Homo sapiens), sequence (P15559 whole entry): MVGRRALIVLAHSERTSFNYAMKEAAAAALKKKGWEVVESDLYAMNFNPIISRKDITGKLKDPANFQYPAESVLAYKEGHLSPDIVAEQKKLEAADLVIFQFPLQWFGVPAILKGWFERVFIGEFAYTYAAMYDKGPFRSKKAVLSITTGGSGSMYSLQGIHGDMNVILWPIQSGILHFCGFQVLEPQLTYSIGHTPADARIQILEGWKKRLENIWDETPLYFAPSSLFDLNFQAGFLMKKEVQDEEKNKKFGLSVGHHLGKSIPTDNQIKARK
Procedure, shortened: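 Recombinant human DT-diaphorase (from NCI-H460) at 1.4 × 10^-9 M final with 0.3 mM NADH in Tris buffer, quinone 1.3 × 10-6 to 6.7 × 10^-5 M final from a 4.0 mM DMSO stock. Both parts argon-purged 20 min and held at 30 °C 10 min, then mixed.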

B16 [6] = assay: Treated over control values(T/C) were measured at day 25 by B16 melanoma syngraft assay at 2 mg/kg/day on day 1 after sc tumor implantation of 10 E(5) cells; format: functional, Mus musculus; settings: route subcutaneous
Procedure, shortened: (§1)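 B16 melanoma syngraft in C57/bl mice, 10^5 cells implanted subcutaneously in the front flank on day 0. T/C recorded at day 25. Toxic means early lethality, or ≥50% lethality before any control deaths.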

B16 [7] = assay: Treated over control values(T/C) were measured at day 25 by B16 melanoma syngraft assay at 5 mg/kg/day on day 9 after sc tumor implantation of 10 E(5) cells; format: functional, Mus musculus; settings: route subcutaneous; procedure, shortened: as §1
B16 [8] = assay: Treated over control values(T/C) were measured at day 25 by B16 melanoma syngraft assay at 3 mg/kg/day on day 5 after sc tumor implantation of 10 E(5) cells; format: functional, Mus musculus; settings: route subcutaneous; procedure, shortened: as §1
[9] = tested on: Panel NCI-60 (60 carcinoma cell lines); assay: Cancer specificity was measured from the +/- value under average log LC50 NCI 60-cell line.; format: functional; settings: Homo sapiens, read-out: Average log LC50 (converted)
NCI-H460 [10] = assay: Concentration required for 50% cell kill against NSC H460 cell line.; format: functional; settings: Homo sapiens, read-out: Log LC50 (the source's name) (converted)
NCI-H460 [11] = assay: Concentration required for total growth inhibition against NSC H460 cell line.; format: functional; settings: Homo sapiens, read-out: Log TGI (converted)
NCI-H460 [12] = assay: Concentration required for 50% growth inhibition against NSC (non small cell) H460 cell line.; format: functional; settings: Homo sapiens

For `CC1=C(N2CC2)C(=O)c2c(c3c(n2C)C(O)CC3)C1=O` (stereo not drawn), the LC50 (NCI-H460 [1]) was 50100 nM, the TGI (NCI-H460 [2]) was 7590 nM and the Activity (Nucleic Acid) was 0.3%. For the same compound, the GI50 (NCI-H460 [3]) was 1260 nM, the LC50 [4] was 100000 nM and the Ratio [5] was 85500.

Work on `O=C1C(N2CC2)=CC(=O)c2c1[nH]c(CO)c2CO` yielded an LC50 (NCI-H460 [1]) of 11700 nM, a TGI (NCI-H460 [2]) of 1150 nM and an Activity (Nucleic Acid) of 3.4%. For the same compound, the GI50 (NCI-H460 [3]) was 138 nM, the LC50 [4] was 8510 nM and the Ratio [5] was 274000.

With `CC(=O)OC1CCc2c3c(n(C(C)=O)c21)C(=O)C=C(N1CC1)C3=O` (stereo not drawn) the Activity (Nucleic Acid) was 14% and the Ratio [5] was 705000.

`CC(=O)OCc1[nH]c2c(c1COC(C)=O)C(=O)C(C)=C(N1CC1)C2=O` was tested, and the CC50 (NCI-H460 [1]; read-out: Log LC50 (the source's name) (converted)) was 603 nM, the Activity (B16 [6]) was 74% and the Activity (B16 [7]) was greater than 50%. For the same compound, the TGI (NCI-H460 [2]) was 178 nM, the Activity (Nucleic Acid) was 37% and the Activity (B16 [8]) was greater than 50%. It also gave a GI50 (NCI-H460 [3]) of 35.5 nM, an LC50 [4] of 30200 nM and a Ratio [5] of 158000.

`O=C1C=C(N2CC2)C(=O)c2c1[nH]c1c2CCC1O` (stereo not drawn) gave a CC50 [9] of 2190 nM, a CC50 (NCI-H460 [10]) of 295 nM and an Activity (Nucleic Acid) of 22.5%. For the same compound, the TGI (NCI-H460 [11]) was 102 nM, the GI50 (NCI-H460 [12]) was 10 nM and the Ratio [5] was 405000.

In the case of `CC(=O)OC1CCc2c3c(n(C(C)=O)c21)C(=O)C(N1CC1)=CC3=O` (stereo not drawn), the Activity (B16 [6]) is reported as 50%, the Activity (B16 [7]) is reported as greater than 50% and the Activity (Nucleic Acid) is reported as 12%. For the same compound, the Activity (B16 [8]) was greater than 50% and the Ratio [5] was 234000.

`CC1=C(N2CC2)C(=O)c2c([nH]c3c2CCC3O)C1=O` (stereo not drawn) was tested, and the LC50 (NCI-H460 [1]) was 851 nM, the TGI (NCI-H460 [2]) was 21.4 nM and the Activity (Nucleic Acid) was 11.2%. The GI50 (NCI-H460 [3]) was 10 nM, the LC50 [4] was 18200 nM and the Ratio [5] was 147000.

Work on `CC(=O)OC1CCc2c1[nH]c1c2C(=O)C(N2CC2)=CC1=O` (stereo not drawn) yielded an Activity (Nucleic Acid) of 34% and a Ratio [5] of 651000.

`CC(=O)OC1CCc2c3c(n(C(C)=O)c21)C(=O)C(N1CC1)=C(C)C3=O` (stereo not drawn) showed an LC50 (NCI-H460 [1]) of 5010 nM, an Activity (B16 [6]) of 37% and an Activity (B16 [7]) of 15%. It also gave a TGI (NCI-H460 [2]) of 437 nM, an Activity (Nucleic Acid) of 9% and an Activity (B16 [8]) of 15%. The GI50 (NCI-H460 [3]) was 83.2 nM, the LC50 [4] was 25100 nM and the Ratio [5] was 56200.

Work on `CC1=C(N2CC2)C(=O)c2c([nH]c(C)c2C)C1=O` yielded an Activity (B16 [6]) of 10%, an Activity (B16 [7]) greater than 50% and an Activity (B16 [8]) of 60%.

`CC(=O)OCc1[nH]c2c(c1C)C(=O)C(N1CC1)=C(C)C2=O` showed an Activity (B16 [6]) of 47%, an Activity (B16 [7]) greater than 50% and an Activity (B16 [8]) greater than 50%.

In the case of `CC1=C(N2CC2)C(=O)c2[nH]c(C)c(C)c2C1=O`, the Activity (B16 [6]) is reported as 22%, the Activity (B16 [7]) is reported as greater than 50% and the Activity (B16 [8]) is reported as greater than 50%.

In the case of `CCOC(=O)c1[nH]c2c(c1CO)C(=O)C(N1CC1)=CC2=O`, the LC50 (NCI-H460 [1]) is reported as 631 nM, the TGI (NCI-H460 [2]) is reported as 100 nM and the Activity (Nucleic Acid) is reported as 37%. It also gave a GI50 (NCI-H460 [3]) of 10 nM, an LC50 [4] of 1620 nM and a Ratio [5] of 4.3e+06.

For `CC1=C(N2CC2)C(=O)c2[nH]c(CO)c(CO)c2C1=O`, the Activity (B16 [6]) was 54%, the Activity (B16 [7]) was greater than 50% and the Activity (Nucleic Acid) was 4%. It also gave an Activity (B16 [8]) greater than 50% and a Ratio [5] of 106000.

Work on `CC(=O)OC1CCc2c3c(n(C)c21)C(=O)C(N1CC1)=C(C)C3=O` (stereo not drawn) yielded an Activity (Nucleic Acid) of 1.4% and a Ratio [5] of 30000.
